Measurements as given in ChEMBL document CHEMBL1131828, “Synthesis and biological evaluation of a new class of vaccine adjuvants: aminoalkyl glucosaminide 4-phosphates (AGPs)” (1999).
Values after ≈ are worked out from the molar mass of the structure shown.

Columns and labels:
Assay type in all cases: functional
Oryctolagus cuniculus = species on record: Oryctolagus cuniculus; assay: Minimum pyrogenic dose was determined for Febrile response in a standard 3-rabbit USP pyrogen test by injecting compound in the marginal ear vein
How it was run: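 Test article dissolved in EtOH, then diluted with D5W to the desired concentrations just before injection. The minimal pyrogenic dose is the dose at which the summed temperature rise over the three rabbits reaches at least 1.2 °C.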

Mus musculus [1] = species on record: Mus musculus; assay: Half-maximal response in vitro using peritoneal exudate cells from Propionibacterium acnes-primed mice; conditions: read-out: ED50 (the source's name)
Mus musculus [2] = species on record: Mus musculus; assay: Ability to enhance antibody response to tetanus toxoid vaccine, total Immunoglobulin (Ig)
How it was run: (§1)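 Mice were immunized with tetanus toxoid in an oil-water emulsion with test article, then boosted 21 days after the primary dose. Serum was taken 14 days after the second injection and assayed by ELISA. Values are test titers divided by the titer of controls given oil-water vehicle with tetanus toxoid only.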

Mus musculus [3] = species on record: Mus musculus; assay: Ability to enhance antibody response to tetanus toxoid vaccine, IgG1; how it was run: as §1
Mus musculus [4] = species on record: Mus musculus; assay: Percent of cytotoxicity was determined for augment vaccine-induced CTL's against EG.7-ova target cells in two separate murine models
How it was run: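 C57BL/6 (H-2b) mice, 6 per group, were immunized on days 0 and 14 with a 2.5% oil-water emulsion containing 25 µg ovalbumin plus test article. On day 21, spleens were tested for ovalbumin-specific CTL against 51Cr-labeled E.G7-ova target cells, an ovalbumin-transfected line. Read-out was percent specific lysis.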

Mus musculus [5] = species on record: Mus musculus; assay: Ability to enhance antibody response to tetanus toxoid vaccine, IgG2b; how it was run: as §1
Mus musculus [6] = species on record: Mus musculus; assay: Ability to enhance antibody response to tetanus toxoid vaccine, IgG2a; how it was run: as §1
Homo sapiens [7] = species on record: Homo sapiens; assay: Relative ex vivo induction of TNF-alpha in human whole blood stimulated with 10 ug/mL
How it was run: (§2)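 Human whole blood was stimulated with sample, and cell-associated TNF-α and IL-1β were measured by sandwich ELISA. Relative induction below 0.05 was scored as not detected.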

Homo sapiens [8] = species on record: Homo sapiens; assay: Relative ex vivo induction of IL1-beta in human whole blood stimulated with 10 ug/mL; how it was run: as §2

SMILES | Dose (Oryctolagus cuniculus) [µg/kg] | EC50 (Mus musculus [1]) [ng/mL] | Response (Mus musculus [2]) | Response (Mus musculus [3]) | Cytotoxicity (Mus musculus [4]) [%] | Response (Mus musculus [5]) | Response (Mus musculus [6]) | Cytokine induction (Homo sapiens [7]) | Cytokine induction (Homo sapiens [8])
CCCCCCCCCCCCCC(=O)O[C@H](CCCCCCCCCCC)CC(=O)N[C@@H](CO)CO[C@@H]1OC(CO)[C@H](OP(=O)(O)O)C(OC(=O)C[C@@H](CCCCCCCCCCC)OC(=O)CCCCCCCCCCCCC)[C@@H]1NC(=O)C[C@@H](CCCCCCCCCCC)OC(=O)CCCCCCCCCCCCC (some centres undefined) | >10 | 150 (≈ 91.3 nM) | 4 | 3.4 | 34 | 2.4 | 3.8 | – | –
CCCCCCCCCCC[C@H](CC(=O)N[C@H](CO[C@@H]1OC(CO)[C@H](OP(=O)(O)O)C(OC(=O)C[C@@H](CCCCCCCCCCC)OC(=O)CCCCCCCCC)[C@@H]1NC(=O)C[C@@H](CCCCCCCCCCC)OC(=O)CCCCCCCCC)C(=O)O)OC(=O)CCCCCCCCC (some centres undefined) | <2.5 | 0.3 (≈ 0.202 nM) | – | – | – | – | – | 1.5 | 0.6
CCCCCCCCCCCCCC(=O)O[C@H](CCCCCCCCCCC)CC(=O)N[C@H](CO)CO[C@@H]1OC(CO)[C@H](OP(=O)(O)O)C(OC(=O)C[C@@H](CCCCCCCCCCC)OC(=O)CCCCCCCCCCCCC)[C@@H]1NC(=O)C[C@@H](CCCCCCCCCCC)OC(=O)CCCCCCCCCCCCC (some centres undefined) | 10 | 9 (≈ 5.48 nM) | 3.8 | 2.2 | 21 | 1.6 | 4.3 | 3.5 | 4.9
CCCCCCCCCCC[C@H](CC(=O)N[C@@H](CO[C@@H]1OC(CO)[C@H](OP(=O)(O)O)C(OC(=O)C[C@@H](CCCCCCCCCCC)OC(=O)CCCCCCCCC)[C@@H]1NC(=O)C[C@@H](CCCCCCCCCCC)OC(=O)CCCCCCCCC)C(=O)O)OC(=O)CCCCCCCCC (some centres undefined) | <0.06 | 0.06 (≈ 0.0403 nM) | 18.9 | 4.2 | 58 | 2.8 | 6.8 | >6 | 23
CCCCCCCCCCCCCCCC(=O)O[C@H](CCCCCCCCCCC)CC(=O)N[C@H]1[C@@H](O)[C@H](O)[C@H](CO[C@@H]2O[C@@H](CO)[C@@H](OP(=O)(O)O)[C@H](OC(=O)C[C@@H](CCCCCCCCCCC)OC(=O)CCCCCCCCCCCCC)[C@@H]2NC(=O)C[C@@H](CCCCCCCCCCC)OC(=O)CCCCCCCCCCC)O[C@H]1O | 10 | 14 (≈ 8.09 nM) | – | – | 31 | – | – | 1.2 | 0.7
CCCCCCCCCCC[C@H](CC(=O)NCCO[C@@H]1OC(CO)[C@H](OP(=O)(O)O)C(OC(=O)C[C@@H](CCCCCCCCCCC)OC(=O)CCCCCCCCC)[C@@H]1NC(=O)C[C@@H](CCCCCCCCCCC)OC(=O)CCCCCCCCC)OC(=O)CCCCCCCCC (some centres undefined) | 10 | 0.5 (≈ 0.346 nM) | – | – | 36 | – | – | 1.3 | 1.9
CCCCCCCCCCCCCC(=O)O[C@H](CCCCCCCCCCC)CC(=O)NC(CO[C@@H]1OC(CO)[C@H](OP(=O)(O)O)C(OC(=O)C[C@@H](CCCCCCCCCCC)OC(=O)CCCCCCCCCCCCC)[C@@H]1NC(=O)C[C@@H](CCCCCCCCCCC)OC(=O)CCCCCCCCCCCCC)C(=O)O (some centres undefined) | 0.6 | 3 (≈ 1.81 nM) | 3.6 | 1.9 | 14 | 0.9 | 2.1 | 1.7 | 4.8
CCCCCCCCCCC[C@H](CC(=O)NC(CO[C@@H]1OC(CO)[C@H](OP(=O)(O)O)C(OC(=O)C[C@@H](CCCCCCCCCCC)OC(=O)CCCCC)[C@@H]1NC(=O)C[C@@H](CCCCCCCCCCC)OC(=O)CCCCC)C(=O)O)OC(=O)CCCCC (some centres undefined) | <2.5 | > 10000 | 1.1 | 1.3 | – | 0.9 | 0.3 | – | –
CCCCCCCCCCC[C@H](CC(=O)NC(CO[C@@H]1OC(CO)[C@H](OP(=O)(O)O)C(OC(=O)C[C@@H](CCCCCCCCCCC)OC(=O)CCCCC)[C@@H]1NC(=O)C[C@@H](CCCCCCCCCCC)OC(=O)CCCCC)C(N)=O)OC(=O)CCCCC (some centres undefined) | >10 | > 10000 | – | – | – | – | – | – | –
CCCCCCCCCCCCCC(=O)O[C@H](CCCCCCCCCCC)CC(=O)NC(CO[C@@H]1OC(CO)[C@H](OP(=O)(O)O)C(OC(=O)C[C@@H](CCCCCCCCCCC)OC(=O)CCCCCCCCCCCCC)[C@@H]1NC(=O)C[C@@H](CCCCCCCCCCC)OC(=O)CCCCCCCCCCCCC)C(=O)OC (some centres undefined) | 10 | 67 (≈ 40.1 nM) | – | – | – | – | – | 1.1 | 1.1
CCCCCCCCCCC[C@H](CC(=O)NCCO[C@@H]1OC(CO)[C@H](OP(=O)(O)O)C(OC(=O)C[C@@H](CCCCCCCCCCC)OC(=O)CCCCC)[C@@H]1NC(=O)C[C@@H](CCCCCCCCCCC)OC(=O)CCCCC)OC(=O)CCCCC (some centres undefined) | 10 | > 10000 | – | – | – | – | – | – | –
CCCCCCCCCCCC(=O)O[C@H](CCCCCCCCCCC)CC(=O)NC(CO[C@@H]1OC(CO)[C@H](OP(=O)(O)O)C(OC(=O)C[C@@H](CCCCCCCCCCC)OC(=O)CCCCCCCCCCC)[C@@H]1NC(=O)C[C@@H](CCCCCCCCCCC)OC(=O)CCCCCCCCCCC)C(=O)O (some centres undefined) | <2.5 | 0.9 (≈ 0.572 nM) | – | – | – | – | – | 3.6 | 2
CCCCCCCCCCCCCC(=O)O[C@H](CCCCCCCCCCC)CC(=O)NC(CO[C@@H]1OC(CO)[C@H](OP(=O)(O)O)C(OC(=O)C[C@@H](CCCCCCCCCCC)OC(=O)CCCCCCCCCCCCC)[C@@H]1NC(=O)C[C@@H](CCCCCCCCCCC)OC(=O)CCCCCCCCCCCCC)C(N)=O (some centres undefined) | 10 | 20 (≈ 12.1 nM) | – | – | – | – | – | 1.1 | 0.9
CCCCCCCCCCCCCC(=O)O[C@H](CCCCCCCCCCC)CC(=O)NCCO[C@@H]1OC(CO)[C@H](OP(=O)(O)O)C(OC(=O)C[C@@H](CCCCCCCCCCC)OC(=O)CCCCCCCCCCCCC)[C@@H]1NC(=O)C[C@@H](CCCCCCCCCCC)OC(=O)CCCCCCCCCCCCC (some centres undefined) | 10 | 100 (≈ 62 nM) | – | – | 59 | – | – | 0.3 | 0.3
CCCCCCCCCCCCCC(=O)O[C@H](CCCCCCCCCCC)CC(=O)NCCCCCCCCO[C@@H]1OC(CO)[C@H](OP(=O)(O)O)C(OC(=O)C[C@@H](CCCCCCCCCCC)OC(=O)CCCCCCCCCCCCC)[C@@H]1NC(=O)C[C@@H](CCCCCCCCCCC)OC(=O)CCCCCCCCCCCCC (some centres undefined) | >10 | > 10000 | – | – | – | – | – | – | –
CCCCCCCCCCC[C@H](CC(=O)NC(CO[C@@H]1OC(CO)[C@H](OP(=O)(O)O)C(OC(=O)C[C@@H](CCCCCCCCCCC)OC(=O)CCCCCCC)[C@@H]1NC(=O)C[C@@H](CCCCCCCCCCC)OC(=O)CCCCCCC)C(=O)O)OC(=O)CCCCCCC (some centres undefined) | <2.5 | 33 (≈ 23.5 nM) | – | – | – | – | – | – | –
CCCCCCCCCCCCCC(=O)O[C@H](CCCCCCCCCCC)CC(=O)NCCCCCCO[C@@H]1OC(CO)[C@H](OP(=O)(O)O)C(OC(=O)C[C@@H](CCCCCCCCCCC)OC(=O)CCCCCCCCCCCCC)[C@@H]1NC(=O)C[C@@H](CCCCCCCCCCC)OC(=O)CCCCCCCCCCCCC (some centres undefined) | >10 | 160 (≈ 95.9 nM) | – | – | – | – | – | – | –
CCCCCCCCCCCCCC(=O)O[C@H](CCCCCCCCCCC)CC(=O)NCCCO[C@@H]1OC(CO)[C@H](OP(=O)(O)O)C(OC(=O)C[C@@H](CCCCCCCCCCC)OC(=O)CCCCCCCCCCCCC)[C@@H]1NC(=O)C[C@@H](CCCCCCCCCCC)OC(=O)CCCCCCCCCCCCC (some centres undefined) | 10 | 8 (≈ 4.92 nM) | 4.7 | 2.2 | 38 | 6.1 | 5.8 | 2.3 | 3.5
CCCCCCCCCCC[C@H](CC(=O)NC(CO[C@@H]1OC(CO)[C@H](OP(=O)(O)O)C(OC(=O)C[C@@H](CCCCCCCCCCC)OC(=O)CCCCCCCCC)[C@@H]1NC(=O)C[C@@H](CCCCCCCCCCC)OC(=O)CCCCCCCCC)C(N)=O)OC(=O)CCCCCCCCC (some centres undefined) | 10 | 0.3 (≈ 0.202 nM) | 8.9 | 2.6 | 65 | 3.3 | 1.7 | 3.5 | 6.2
CCCCCCCCCCCCCC(=O)O[C@H](CCCCCCCCCCC)CC(=O)NCCCCO[C@@H]1OC(CO)[C@H](OP(=O)(O)O)C(OC(=O)C[C@@H](CCCCCCCCCCC)OC(=O)CCCCCCCCCCCCC)[C@@H]1NC(=O)C[C@@H](CCCCCCCCCCC)OC(=O)CCCCCCCCCCCCC (some centres undefined) | 10 | 51 (≈ 31.1 nM) | – | – | 58 | – | – | 1 | 0.3
